From publication PMC3224553 (Bioorganic & medicinal chemistry letters, 2011) come the findings set out here.

The structures appear in SMILES notation.

The target in one data set is hPK M2 (Homo sapiens, UniProt P14618). As to the kind of experiment: luminescent pyruvate kinase-luciferase coupled assay. In kind it is biochemical. As to conditions: for AC50: hPK M2 AC50, average from three separate experiments. The gist of the method:
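Human PKM2 activity is read by luminescence in a pyruvate kinase–luciferase coupled format. AC50 values are the average of three separate experiments. Maximum response is the % activation at 57 μM of test compound, normalized as described in the supporting information.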

A further data set concerns Caco-2. As to the kind of experiment: Caco-2 permeability. Format: in vitro ADME. (Passage across Caco-2 layers is used to estimate intestinal permeability.)
The nature of the next data set: Caco-2 permeability. In kind it is in vitro ADME. Particulars: human, Caco-2, Caco-2 Permeability Efflux Ratio.
Data set [1] can be described thus: in vitro microsomal stability, human liver microsomes. In kind it is in vitro ADME. In general terms: Liver microsomes are vesicles of endoplasmic reticulum, rich in cytochrome P450 enzymes.
A short description of data set [2]: in vitro microsomal stability, mouse liver microsomes. Format: in vitro ADME.

Sequence of hPK M2 (P14618 whole entry): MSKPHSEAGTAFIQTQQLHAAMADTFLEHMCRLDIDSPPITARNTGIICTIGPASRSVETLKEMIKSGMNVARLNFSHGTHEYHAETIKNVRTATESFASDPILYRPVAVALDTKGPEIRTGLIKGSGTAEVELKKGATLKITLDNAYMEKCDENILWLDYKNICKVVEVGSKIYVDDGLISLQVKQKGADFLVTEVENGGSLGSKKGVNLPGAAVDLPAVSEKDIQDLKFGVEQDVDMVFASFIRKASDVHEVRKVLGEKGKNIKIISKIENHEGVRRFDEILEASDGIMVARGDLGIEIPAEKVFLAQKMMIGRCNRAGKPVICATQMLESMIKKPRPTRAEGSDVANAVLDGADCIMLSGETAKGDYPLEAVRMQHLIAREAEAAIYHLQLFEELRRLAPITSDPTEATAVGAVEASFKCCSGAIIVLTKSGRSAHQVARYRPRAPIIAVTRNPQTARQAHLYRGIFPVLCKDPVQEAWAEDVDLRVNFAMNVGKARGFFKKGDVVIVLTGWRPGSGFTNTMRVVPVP

As a reminder, the AC50 is the concentration giving half of the maximal activity seen. A higher AC50 goes with activity only at high concentration. Regarding `Cc1ccc(NS(=O)(=O)c2cccc(Cl)c2)cc1C` [Compound 8], on hPK M2, the AC50 was 18.3 µM. In other words, the double-digit micromolar range.

`Cc1ccc(NS(=O)(=O)c2cc3c(cc2N[C@@H](C)CO)NC(=O)CC3)cc1Cl` [Compound 68]: in the data set on Caco-2, the “Caco-2 Permeability Papp (A–B)” value is listed as 1.13 10^−6, cm/s and the “Caco-2 Permeability Papp (B–A)” value is listed as 11.9 10^−6, cm/s.

In the case of `Cc1ccc(NS(=O)(=O)c2ccc3c(c2)N(C)CCO3)cc1C` [Compound 19], the AC50 at hPK M2 amounted to 6 µM.

On to `Cc1ccc(NS(=O)(=O)c2cc(Br)cc3c2NC(=O)CC3)cc1C` [Compound 74b], for which the “PKM2 activation, result in words” value at hPK M2 is recorded as “no activity”.

The term efflux ratio denotes the permeability from basolateral to apical divided by that in the opposite direction, in the common usage. As for `Cc1ccc(NS(=O)(=O)c2cc3c(cc2F)NC(=O)CC3)cc1Cl` [Compound 64], in the data set “Caco-2 permeability”, the efflux ratio is ≤ 1. Further, in the data set with Caco-2, the “Caco-2 Permeability Papp (A–B)” value is 6.22 10^−6, cm/s and the “Caco-2 Permeability Papp (B–A)” value is given as 6.24 10^−6, cm/s.

`Cc1ccc(NS(=O)(=O)c2ccc3c(c2)CC(=O)N3C)cc1C` [Compound 21] showed an AC50 at hPK M2 of 2.3 µM.

As to `Cc1ccc(NS(=O)(=O)c2cc(N[C@@H](C)CO)cc3c2NC(=O)CC3)cc1Cl` [Compound 77b], the “PKM2 activation, result in words” value on hPK M2 is “inactive”.

`Cc1ccc(NS(=O)(=O)c2ccc3c(c2)CCC(C)(C)O3)cc1C` [Compound 10] displayed a concentration at half-maximal activity (AC50) on hPK M2 of 10 µM.

Take `CC(=O)N1CCc2cc(S(=O)(=O)Nc3ccc(C)c(C)c3)ccc21` [Compound 22]: half-maximal activity on hPK M2 (AC50) was put at 1.5 µM.

As a reminder, the half-life is the time needed for the level to fall by half in the phase considered. Read a low half-life as fast loss. With `Cc1ccc(NS(=O)(=O)c2cc3c(cc2N(C)C)NC(=O)CC3)cc1C` [Compound 52], at hPK M2, the “PKM2 activation, result in words” value is “retained activity”. For the same compound, the half-life in data set [1] and in data set [2] was < 25 min in each case.

With `Cc1ccc(NS(=O)(=O)c2cc(Br)cc3c2NC(=O)CC3)cc1Cl` [Compound 75b], at hPK M2, the “PKM2 activation, result in words” value is on record as “no activity”.

For `Cc1ccc(NS(=O)(=O)c2cc3c(cc2N[C@@H](C)CO)NC(=O)CC3)cc1C` [Compound 63], the “fold more potent than its enantiomer” value on hPK M2 ((S)- vs (R)-alaninol derivative) came out at 4 fold.

For `Cc1ccc(NS(=O)(=O)c2ccc3ccccc3c2)cc1C` [Compound 7], half-maximal activity on hPK M2 (AC50) was put at 18.4 µM.

Turning to `Cc1ccc(NS(=O)(=O)c2cccc(C(=O)O)c2)cc1C` [Compound 5], the AC50 at hPK M2 is > 20 µM.

With `CNc1cc2c(cc1S(=O)(=O)Nc1ccc(C)c(C)c1)CCC(=O)N2` [Compound 54], the “PKM2 activation, result in words” value on hPK M2 was “retained activity”. Besides, the half-life in data set [1] and in data set [2] was < 25 min each time.

The compound `Cc1ccc(NS(=O)(=O)c2ccc3c(c2)NC(=O)CO3)cc1C` [Compound 11] had an AC50 on hPK M2 of 13.4 µM.

As to `Cc1ccc(NS(=O)(=O)c2ccc3[nH]c(=O)[nH]c3c2)cc1C` [Compound 12], on hPK M2, the AC50 is > 20 µM.

With `Cc1ccc(NS(=O)(=O)c2ccc(F)cc2)cc1C` [Compound 6], the AC50 at hPK M2 is > 20 µM.

For the compound `Cc1ccc(NS(=O)(=O)c2cc3c(cc2N2CCC(N(C)C)C2)NC(=O)CC3)cc1C` (stereo not shown) [Compound 56], the “PKM2 activation, result in words” value on hPK M2 is “loss of activity”.

Regarding `Cc1ccc(NS(=O)(=O)c2ccc3c(c2)CC(=O)N3)cc1C` [Compound 15], half-maximal activity at hPK M2 (AC50) was put at 8.3 µM.

Take `Cc1ccc(NS(=O)(=O)c2ccc3c(c2)oc(=O)n3C)cc1C` [Compound 18]: half-maximal activity on hPK M2 (AC50) was put at 4.3 µM.

For `CC(=O)Nc1cccc(S(=O)(=O)Nc2ccc(C)c(C)c2)c1` [Compound 13], half-maximal activity on hPK M2 (AC50) was put at 13.1 µM.

`COc1ccc(S(=O)(=O)Nc2ccc(C)c(C)c2)cc1` [Compound 9]: at hPK M2, the AC50 is 17.3 µM.

Regarding `Cc1ccc(NS(=O)(=O)c2cc3c(cc2N2CCCCC2)NC(=O)CC3)cc1C` [Compound 57], the “PKM2 activation, result in words” value at hPK M2 is on record as “loss of activity”.

At hPK M2, `Cc1ccc(NS(=O)(=O)c2ccc(N3CCCC3=O)cc2)cc1C` [Compound 20] showed an AC50 of 0.94 µM.

Turning to `Cc1ccc(NS(=O)(=O)c2cc(N[C@@H](C)CO)cc3c2NC(=O)CC3)cc1C` [Compound 76b], at hPK M2, the “PKM2 activation, result in words” value was “inactive”.

With `O=C1CCc2cc(S(=O)(=O)Nc3ccc(F)c(Cl)c3)c(F)cc2N1` [Compound 66], the efflux ratio in the data set “Caco-2 permeability” is ≤ 1. Moreover, in the data set with Caco-2, the “Caco-2 Permeability Papp (A–B)” value was 9.38 10^−6, cm/s and the “Caco-2 Permeability Papp (B–A)” value is 7.91 10^−6, cm/s.

`Cc1ccc(NS(=O)(=O)c2ccc3c(c2)CCCC(=O)N3)cc1C` [Compound 16] yielded an AC50 at hPK M2 of 7.1 µM.

For the compound `CC(=O)Nc1ccc(S(=O)(=O)Nc2ccc(C)c(C)c2)cc1` [Compound 17], at hPK M2, the AC50 came out at 6.9 µM.

As to `C[C@@H](CO)Nc1cc2c(cc1S(=O)(=O)Nc1ccc(F)c(Cl)c1)CCC(=O)N2` [Compound 69], in the data set on Caco-2, the “Caco-2 Permeability Papp (A–B)” value is on record as 1.61 10^−6, cm/s and the “Caco-2 Permeability Papp (B–A)” value is on record as 17.52 10^−6, cm/s.

In turn, `CC(=O)N1CCCc2cc(S(=O)(=O)Nc3ccc(C)c(C)c3)ccc21` [Compound 14] returned an AC50 at hPK M2 of 9 µM. This counts as single-digit micromolar.

In the case of `Cc1ccc(NS(=O)(=O)c2ccc3c(c2)CCC(=O)N3)cc1C` [Compound 3], the half-life in data set [1] and in data set [2] was < 20 min in each case. The efflux ratio in the data set “Caco-2 permeability” is < 1. Further, the “Caco-2 Permeability Papp (A–B)” value in the data set on Caco-2 is 14.9 10^−6, cm/s. Besides, in the data set on Caco-2, the “Caco-2 Permeability Papp (B–A)” value is given as 12.21 10^−6, cm/s.
